Source: PubChem BioAssay
PglD DTNB – blocks C. jejuni PglD acetyltransferase activity; 0.098% of 360,000 active; purified PglD enzyme, DTNB colorimetric CoA detection; inhibition, % at 12.5 µM; AID 602405; in the data active = inhibition above about 16%, passing the limit was not always enough
rRNA inh HTS – inhibits bacterial ribosomal RNA function over humanized ribosomes. AID 720706. GFP signal change (wild-type ribosome), % (no concentration beside the values). E. coli WT GFP vs humanized-ribosome RFP mutants, fluorescence, 24 h; stronger effect = lower value; DMSO median 0, no signal -100. 1.6% of 350,000 active;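 active = significant combined selectivity score with lowered wild-type GFP, culture density cut under 30%, mutant RFP and density less affected; inactive = any of these conditions unmet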
RAD52 inh – RAD52 (human) annealing inhibition; recombinant RAD52 DNA annealing, FRET fluorescence; inhibition, % at 18.7 µM; 0.46% of 360,000 active; AID 651710;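 active = every replicate showing at least 50% inhibition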
Target sequence (P43351 whole entry, looked up): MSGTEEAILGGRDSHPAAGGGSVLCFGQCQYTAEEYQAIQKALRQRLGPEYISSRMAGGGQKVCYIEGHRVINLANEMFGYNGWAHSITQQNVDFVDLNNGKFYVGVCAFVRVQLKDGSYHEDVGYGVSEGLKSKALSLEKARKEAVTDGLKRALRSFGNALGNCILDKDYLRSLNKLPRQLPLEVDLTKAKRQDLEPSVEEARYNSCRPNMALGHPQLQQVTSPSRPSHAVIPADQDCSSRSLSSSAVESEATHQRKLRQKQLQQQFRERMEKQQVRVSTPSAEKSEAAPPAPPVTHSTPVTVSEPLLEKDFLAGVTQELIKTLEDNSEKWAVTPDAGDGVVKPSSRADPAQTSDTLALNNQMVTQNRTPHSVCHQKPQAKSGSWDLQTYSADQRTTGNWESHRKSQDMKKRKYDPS
RAD54 inh – blocks human RAD54 Holliday junction branch migration; AID 602329; Q92698; FAM/BHQ fluorescence; 0.14% of 360,000 active; inhibition, % at 10.4 µM;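 active = mean normalized replicate activity at least 40 and at least half of replicates scoring 40 or more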;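 note: 0% = median of neutral control wells and 100% = median of positive control wells; inhibitors cause a drop in the FAM fluorescence signal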
Cneo AK release – causes C. neoformans cell lysis; adenylate kinase release luminescence, 4 h; normalised: neutral wells 0, clomiphene wells 100; lysis activity, % at 15 µM; 0.2% of 360,000 active; AID 651654;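 active = mean lysis activity across replicates of at least 80%, whatever share of replicates individually reach that level; inactive = mean lysis activity below 80%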
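Assay system: log-phase C. neoformans yeast / Quantity: yeast cell density of 5 × 10^6 cells/mL / Medium: fresh YPD growth medium / Compound: single dose / Timing: static 4 h at 37 °C with compound, 1 h detection / Measured by: adenylate kinase release luminescence / Read-out: lysis from increased AK signal / Benchmarks: Clomiphene as positive lysis control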
An asterisk follows results filed as active; ! = a repeat was not active. This is a sample that favours compounds with a hit; in the whole collection about 1.9% have one here.

How did CCCN1[C@@H]2c3ccc(-c4ccncc4)c(=O)n3C[C@@H]2[C@@H](CO)[C@@H]1C(=O)N1CCOCC1 do in these assays?
PglD DTNB: 1; rRNA inh HTS: -4; RAD52 inh: -18; RAD54 inh: -3; Cneo AK release: -1

Results for C[C@@H]1CC=CCCNC(=O)[C@@H](C)N(C)C(=O)c2ccccc2O1 (mixture of isomers) ?
rRNA inh HTS: 4

Results for CO[C@H]1CN(C)C(=O)c2ccc(NC(C)=O)cc2OC[C@@H](C)N(Cc2cccc(F)c2)C[C@@H]1C ?
rRNA inh HTS: -4

Results for C[C@H](CO)N1C[C@H](C)[C@@H](CN(C)C(=O)Nc2cccc3ccccc23)Oc2ccc(NC(=O)C3CC3)cc2CC1=O ?
PglD DTNB: -1; rRNA inh HTS: 4; RAD52 inh: 1; RAD54 inh: 8; Cneo AK release: -18

What do the screens show for `COCC(=O)Nc1ccc2c(c1)C(=O)N(C)[C@@H]1CC[C@@H](CC(=O)Nc3ccccc3)O[C@H]1CO2`?
PglD DTNB: -1; rRNA inh HTS: -3; RAD52 inh: 3; RAD54 inh: 5; Cneo AK release: -1

How did COCC(=O)Nc1ccc2c(c1)C(=O)N(C)C[C@@H](OC)[C@H](C)CN(Cc1ccccc1)[C@@H](C)CO2 do in these assays?
PglD DTNB: 4; rRNA inh HTS: -5; RAD52 inh: 2; RAD54 inh: 4; Cneo AK release: 112*

How did CN(C)CC/C=C1/c2ccccc2Sc2c(O)cc(Cl)cc21 do in these assays?
PglD DTNB: -2; RAD54 inh: -10; Cneo AK release: 0

How did CCCNC(=O)N1C[C@H](C)[C@@H](OC)CN(C)C(=O)c2ccc(NC(C)=O)cc2OC[C@@H]1C do in these assays?
RAD52 inh: 2

Results for COc1ccc(CCNC(=O)CO/N=C/c2cc3c(cc2Br)OCO3)cc1OC ?
PglD DTNB: -6; rRNA inh HTS: -36*; RAD52 inh: -10; RAD54 inh: -2; Cneo AK release: -2

What do the screens show for `CCCC(=O)N1CCN(c2nc3c(OC)ccc(Cl)c3s2)CC1`?
PglD DTNB: -1; rRNA inh HTS: -36*; RAD52 inh: 2; RAD54 inh: -8; Cneo AK release: -1

What do the screens show for `C[C@@H]1CN([C@@H](C)CO)C(=O)c2cc(NC(=O)C3CCCCC3)ccc2O[C@@H](C)CCCCO[C@H]1CN(C)S(=O)(=O)c1cccs1`?
PglD DTNB: 7; rRNA inh HTS: 0; RAD52 inh: -22; RAD54 inh: -1; Cneo AK release: 5

How did COc1cccc(CN2C[C@@H]3N[C@H](C2)C3c2ccc(-c3ccccc3OC)cc2)c1 (some centres not stated) do in these assays?
rRNA inh HTS: -59; RAD52 inh: 51*

How did COc1ccc(C2/C(=C(/O)c3ccccc3)C(=O)C(=O)N2CCCN2CCOCC2)cc1 (configuration not stated) do in these assays?
PglD DTNB: 0; rRNA inh HTS: 5; RAD52 inh: -6; RAD54 inh: -6; Cneo AK release: -2

What do the screens show for `COc1ccc(NC(=O)c2ccco2)cc1NC(=O)c1cccs1`?
PglD DTNB: -7; RAD54 inh: -8; Cneo AK release: -2

What do the screens show for `Cc1ccc(NC(=O)CNCc2ccccc2)c(Br)c1`?
rRNA inh HTS: -28*; RAD52 inh: -12

What do the screens show for `Cc1cccc[n+]1CC(=O)/C=C1\N(C)c2ccccc2C1(C)C`?
PglD DTNB: -1; rRNA inh HTS: 5; RAD52 inh: -53; RAD54 inh: -11; Cneo AK release: -5

What do the screens show for `C[C@@H]1CCCCO[C@H](CN(C)Cc2ccc(C(F)(F)F)cc2)[C@@H](C)CN([C@@H](C)CO)C(=O)c2cc(NS(=O)(=O)c3ccc(F)cc3)ccc2O1`?
PglD DTNB: 0; rRNA inh HTS: -3; RAD54 inh: -10; Cneo AK release: 0

What do the screens show for `Cc1noc(C)c1NC(=O)Nc1cccc2c1O[C@@H](CN(C)CC1CCCCC1)[C@H](C)CN([C@H](C)CO)C2=O`?
PglD DTNB: 5; rRNA inh HTS: -1; RAD52 inh: -1; RAD54 inh: -3; Cneo AK release: 6

Results for O=C(Nc1nc(-c2ccc3c(c2)OCCO3)cs1)C1CCCC1 ?
rRNA inh HTS: -34*; RAD52 inh: -18

What do the screens show for `CCCC#Cc1ccc([C@@H]2[C@H]3CN(C(=O)Cc4cccnc4)CC(=O)N3[C@H]2CO)cc1`?
rRNA inh HTS: -1; RAD52 inh: -8

How did Cc1noc(C)c1S(=O)(=O)Nc1ccc2c(c1)C(=O)N([C@H](C)CO)C[C@@H](C)[C@H](CN(C)Cc1ccccc1)OCCCC[C@H](C)O2 do in these assays?
PglD DTNB: 2; rRNA inh HTS: 5; RAD52 inh: 8; RAD54 inh: 9; Cneo AK release: 101*

What do the screens show for `O=C(Nc1ccno1)Nc1ccc(Cl)cc1Cl`?
rRNA inh HTS: -30*; RAD52 inh: -26

How did C[C@@H]1CN([C@H](C)CO)C(=O)c2cc(NC(=O)Nc3ccccc3)ccc2O[C@@H](C)CCCCO[C@H]1CN(C)Cc1ccc2c(c1)OCO2 do in these assays?
PglD DTNB: -5; rRNA inh HTS: 1; RAD52 inh: 61*; RAD54 inh: -11; Cneo AK release: -1

Results for COc1cc2cc(CCCOC(=O)c3ccc(F)cc3)oc(=O)c2cc1OC ?
PglD DTNB: 0; rRNA inh HTS: -25*; RAD52 inh: -21; RAD54 inh: 10; Cneo AK release: 3

Results for CC(C)(C)OC(=O)NCCOCCOCCNc1ncnc2ccc(Br)cc12 ?
RAD52 inh: 21; Cneo AK release: 2

Results for COc1cc(OC)c2c(-c3cccc(-c4ccc(O)cc4)c3)cc(=O)oc2c1 ?
PglD DTNB: 3; rRNA inh HTS: -24*; RAD52 inh: -26; RAD54 inh: -5; Cneo AK release: -5

How did CC(C)(C)C(=O)N1CCN(c2ccc([N+](=O)[O-])c(NCC3CCCO3)c2)CC1 (configuration not stated) do in these assays?
PglD DTNB: -3; rRNA inh HTS: -38*; RAD52 inh: -17; RAD54 inh: -5; Cneo AK release: 2

How did COc1ccc(/C(N)=N/OC(=O)Cc2ccc(C)cc2)cc1 do in these assays?
rRNA inh HTS: 6; RAD52 inh: 0

What do the screens show for `COc1cc(C(O)c2nc(-c3ccc(F)c(Cl)c3)cs2)ccc1F` (configuration not stated)?
PglD DTNB: 0; rRNA inh HTS: -64; RAD52 inh: -33; RAD54 inh: -4; Cneo AK release: -3

What do the screens show for `COc1cccc(-c2ccc(C3[C@H]4CNC[C@@H]3N4Cc3cc(F)ccc3F)cc2)c1` (some centres not stated)?
rRNA inh HTS: 2; RAD52 inh: 54*!

Results for CCOc1ccc2nc(NC(=O)CS(=O)(=O)c3ccc(C)cc3)sc2c1 ?
PglD DTNB: -1; rRNA inh HTS: -26*; RAD52 inh: -1; RAD54 inh: -3; Cneo AK release: -2

How did COCCNC(=O)C[C@@H]1C[C@H]2c3cc(NS(C)(=O)=O)ccc3O[C@H]2[C@H](CO)O1 do in these assays?
PglD DTNB: 1; rRNA inh HTS: 4; RAD52 inh: 0; RAD54 inh: -15; Cneo AK release: -7

Results for COc1ccc(S(=O)(=O)N(C)C[C@H]2Oc3c(NC(=O)NC4CCCCC4)cccc3C(=O)N([C@H](C)CO)C[C@H]2C)cc1 ?
PglD DTNB: 9; rRNA inh HTS: -5; RAD52 inh: 0; RAD54 inh: 7; Cneo AK release: -3
